The subject of series [1] is Mus musculus. Description: Biodistribution of intravenously injected [82Br]-labeled compound in tumor of BDF1 female mice bearing subcutaneous Lewis lung carcinoma after 0.25 hours. The class given is ADME, organism-based. To be noted: in vivo, iv.
For series [2], the system named is Mus musculus. Description: Biodistribution of intravenously injected [82Br]-labeled compound in spleen of BDF1 female mice bearing subcutaneous Lewis lung carcinoma after 2 hours. To be noted: in vivo, iv. The class given is ADME, organism-based.
Series [3] relates to Mus musculus. Description: Biodistribution of intravenously injected [82Br]-labeled compound in bone of BDF1 female mice bearing subcutaneous Lewis lung carcinoma after 4 hours. To be noted: in vivo, iv. The class given is ADME, organism-based, Bone element. In a few lines:
(§1)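 82Br-labeled nucleoside given intravenously to female BDF1 mice bearing subcutaneous Lewis lung carcinoma, at 47-130 μg carrying 20-60 kBq. Mice sacrificed at each time point. Wet-weighed tissues γ-counted. Values are percent injected dose per gram wet tissue, mean ± SD, n = 6.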

Series [4] concerns Mus musculus. Nature of the series: Biodistribution of intravenously injected [82Br]-labeled compound in gut of BDF1 female mice bearing subcutaneous Lewis lung carcinoma after 0.25 hours. The class given is ADME, organism-based. To be noted: in vivo, iv. Summed up:
as §1

Series [5] relates to Mus musculus. Description: Biodistribution of intravenously injected [82Br]-labeled compound in heart of BDF1 female mice bearing subcutaneous Lewis lung carcinoma after 2 hours. The class given is ADME, organism-based. To be noted: in vivo, iv. In a few lines: (§2)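 Female BDF1 mice with subcutaneous Lewis lung carcinoma given an iv injection of [82Br]-labelled nucleoside, 47-130 μg carrying 20-60 kBq 82Br. Tissues were excised, weighed wet and γ-counted. Values are percent injected dose per gram of wet tissue, mean ± standard deviation of six animals, with organ-to-tumour ratios derived.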

The test system of series [6] is Mus musculus. Description: Biodistribution of intravenously injected [82Br]-labeled compound in heart of BDF1 female mice bearing subcutaneous Lewis lung carcinoma after 24 hours. To be noted: in vivo, iv. The class given is ADME, organism-based. Summed up:
as §2

The subject of series [7] is Mus musculus. Nature of the series: Biodistribution of intravenously injected [82Br]-labeled compound in kidney of BDF1 female mice bearing subcutaneous Lewis lung carcinoma after 0.5 hours. The class given is ADME, organism-based. To be noted: in vivo, iv. Summed up:
as §2

Series [8] deals with Mus musculus. Nature of the series: Biodistribution of intravenously injected [82Br]-labeled compound in bone of BDF1 female mice bearing subcutaneous Lewis lung carcinoma after 0.25 hours. The format is ADME, organism-based, Bone element. To be noted: in vivo, iv. Summed up: as §1
Series [9] has as its system Mus musculus. Nature of the series: Biodistribution of intravenously injected [82Br]-labeled compound in kidney of BDF1 female mice bearing subcutaneous Lewis lung carcinoma after 2 hours. To be noted: in vivo, iv. The class given is ADME, organism-based. Summed up:
as §2

Series [10] deals with Mus musculus. Nature of the series: Biodistribution of intravenously injected [82Br]-labeled compound in liver of BDF1 female mice bearing subcutaneous Lewis lung carcinoma after 1 hours. The class given is ADME, organism-based. To be noted: in vivo, iv. In a few lines: as §2
Series [11] deals with Mus musculus. Description: Biodistribution of intravenously injected [82Br]-labeled compound in lung of BDF1 female mice bearing subcutaneous Lewis lung carcinoma after 8 hours. The class given is ADME, organism-based. To be noted: in vivo, iv. In a few lines: as §2
Series [12] deals with Mus musculus. Nature of the series: Biodistribution of intravenously injected [82Br]-labeled compound in skin of BDF1 female mice bearing subcutaneous Lewis lung carcinoma after 1 hours. The format is ADME, organism-based, Zone of skin. To be noted: in vivo, iv. In a few lines:
as §2

Series [13] concerns Mus musculus. Nature of the series: Biodistribution of intravenously injected [82Br]-labeled compound in skin of BDF1 female mice bearing subcutaneous Lewis lung carcinoma after 4 hours. The class given is ADME, organism-based, Zone of skin. To be noted: in vivo, iv. In a few lines:
as §2

Series [14] deals with Mus musculus. Description: Biodistribution of intravenously injected [82Br]-labeled compound in skin of BDF1 female mice bearing subcutaneous Lewis lung carcinoma after 8 hours. To be noted: in vivo, iv. The class given is ADME, organism-based, Zone of skin. In a few lines: as §2
Series [15] deals with Mus musculus. Nature of the series: Biodistribution of intravenously injected [82Br]-labeled compound in liver of BDF1 female mice bearing subcutaneous Lewis lung carcinoma after 4 hours. To be noted: in vivo, iv. The format is ADME, organism-based. In a few lines: as §2
Series [16] deals with Mus musculus. Description: Biodistribution of intravenously injected [82Br]-labeled compound in lung of BDF1 female mice bearing subcutaneous Lewis lung carcinoma after 0.25 hours. To be noted: in vivo, iv. The class given is ADME, organism-based. In a few lines:
as §2

In series [17] the test system is Mus musculus. Description: Biodistribution of intravenously injected [82Br]-labeled compound in stomach of BDF1 female mice bearing subcutaneous Lewis lung carcinoma after 24 hours. The format is ADME, organism-based. To be noted: in vivo, iv.
Series [18] relates to Mus musculus. Nature of the series: Biodistribution of intravenously injected [131I]-labeled compound in gut of BDF1 female mice bearing subcutaneous Lewis lung carcinoma after 2 hours. The class given is ADME, organism-based. To be noted: in vivo, iv. In a few lines: (§3)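 Female BDF1 mice bearing subcutaneous Lewis lung carcinoma received a single intravenous dose of 0.5-1.8 μg of the 131I-labeled nucleoside (55-110 kBq). They were sacrificed at set times, and tissues were weighed wet and γ-counted. Activity is expressed as percent of injected dose per gram of wet tissue, given as mean ± standard deviation for six animals.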

Series [19] relates to Mus musculus. Nature of the series: Biodistribution of intravenously injected [131I]-labeled compound in gut of BDF1 female mice bearing subcutaneous Lewis lung carcinoma after 24 hours. The format is ADME, organism-based. To be noted: in vivo, iv. Summed up: as §3
The test system of series [20] is Mus musculus. Nature of the series: Biodistribution of intravenously injected [131I]-labeled compound in heart of BDF1 female mice bearing subcutaneous Lewis lung carcinoma after 24 hours. To be noted: in vivo, iv. The format is ADME, organism-based. Summed up:
as §3

In series [21] the test system is Mus musculus. Description: Biodistribution of intravenously injected [131I]-labeled compound in heart of BDF1 female mice bearing subcutaneous Lewis lung carcinoma after 4 hours. The class given is ADME, organism-based. To be noted: in vivo, iv. Summed up:
as §3

Series [22] concerns Mus musculus. Description: Biodistribution of intravenously injected [131I]-labeled compound in kidney of BDF1 female mice bearing subcutaneous Lewis lung carcinoma after 0.25 hours. The format is ADME, organism-based. To be noted: in vivo, iv. In a few lines:
as §3

The subject of series [23] is Mus musculus. Description: Biodistribution of intravenously injected [131I]-labeled compound in kidney of BDF1 female mice bearing subcutaneous Lewis lung carcinoma after 1 hours. The format is ADME, organism-based. To be noted: in vivo, iv. In a few lines: as §3
For series [24], the system named is Mus musculus. Description: Biodistribution of intravenously injected [131I]-labeled compound in lung of BDF1 female mice bearing subcutaneous Lewis lung carcinoma after 0.25 hours. The class given is ADME, organism-based. To be noted: in vivo, iv. In a few lines:
as §3

Series [25] relates to Mus musculus. Description: Biodistribution of intravenously injected [131I]-labeled compound in lung of BDF1 female mice bearing subcutaneous Lewis lung carcinoma after 24 hours. The format is ADME, organism-based. To be noted: in vivo, iv. Summed up: as §3
Series [26] has as its system Mus musculus. Description: Biodistribution of intravenously injected [131I]-labeled compound in liver of BDF1 female mice bearing subcutaneous Lewis lung carcinoma after 2 hours. The format is ADME, organism-based. To be noted: in vivo, iv. Summed up:
as §3

Series [27] relates to Mus musculus. Description: Biodistribution of intravenously injected [131I]-labeled compound in liver of BDF1 female mice bearing subcutaneous Lewis lung carcinoma after 24 hours. The class given is ADME, organism-based. To be noted: in vivo, iv. Summed up: as §3
Series [28] concerns Mus musculus. Nature of the series: Biodistribution of intravenously injected [131I]-labeled compound in liver of BDF1 female mice bearing subcutaneous Lewis lung carcinoma after 4 hours. The format is ADME, organism-based. To be noted: in vivo, iv. In a few lines: as §3
Series [29] has as its system Mus musculus. Description: Biodistribution of intravenously injected [131I]-labeled compound in muscle of BDF1 female mice bearing subcutaneous Lewis lung carcinoma after 24 hours. The format is ADME, organism-based, Muscle tissue. To be noted: in vivo, iv. Summed up:
(§4)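 Female BDF1 mice with subcutaneous Lewis lung carcinoma given i.v. 0.5-1.8 μg of 131I-labeled nucleoside (55-110 kBq). Killed at set times. Tissues weighed wet and γ-counted. Radioactivity expressed as percent injected dose per gram wet tissue, mean ± SD of six animals.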

Series [30] has as its system Mus musculus. Nature of the series: Biodistribution of intravenously injected [131I]-labeled compound in muscle of BDF1 female mice bearing subcutaneous Lewis lung carcinoma after 8 hours. The format is ADME, organism-based, Muscle tissue. To be noted: in vivo, iv. Summed up: as §4
Series [31] deals with Mus musculus. Nature of the series: Biodistribution of intravenously injected [131I]-labeled compound in muscle of BDF1 female mice bearing subcutaneous Lewis lung carcinoma after 0.25 hours. The format is ADME, organism-based, Muscle tissue. To be noted: in vivo, iv. In a few lines:
as §3

The test system of series [32] is Mus musculus. Description: Biodistribution of intravenously injected [131I]-labeled compound in skin of BDF1 female mice bearing subcutaneous Lewis lung carcinoma after 0.25 hours. The format is ADME, organism-based, Zone of skin. To be noted: in vivo, iv. In a few lines: as §4
For series [33], the system named is Mus musculus. Nature of the series: Biodistribution of intravenously injected [131I]-labeled compound in skin of BDF1 female mice bearing subcutaneous Lewis lung carcinoma after 24 hours. The format is ADME, organism-based, Zone of skin. To be noted: in vivo, iv. In a few lines:
as §4

Series [34] concerns Mus musculus. Description: Biodistribution of intravenously injected [131I]-labeled compound in spleen of BDF1 female mice bearing subcutaneous Lewis lung carcinoma after 0.25 hours. The format is ADME, organism-based. To be noted: in vivo, iv. In a few lines:
as §4

Series [35] deals with Mus musculus. Description: Biodistribution of intravenously injected [131I]-labeled compound in stomach of BDF1 female mice bearing subcutaneous Lewis lung carcinoma after 24 hours. The class given is ADME, organism-based. To be noted: in vivo, iv. In a few lines: as §4
The species named for series [36] is Mus musculus. Description: Urinary iodide observed in BDF1 female mice bearing lewis lung tumor after 0-0.5 hr of injected [131I]-compound. The class given is functional, tissue-based. To be noted: Urine.
Series [37] is filed under the species Mus musculus. Description: Other urinary compounds observed in BDF1 female mice bearing lewis lung tumor after 0-0.5 hr of injected [131I]-compound. The class given is functional, tissue-based. To be noted: Urine.
The species entered for series [38] is Mus musculus. Nature of the series: Urinary [131I]5-iodouracil observed in BDF1 female mice bearing lewis lung tumor after 6-7 hr of injected [131I]-compound. The format is functional, tissue-based. To be noted: Urine.
Series [39] is filed under the species Mus musculus. Nature of the series: Other urinary compounds observed in BDF1 female mice bearing lewis lung tumor after 24 hr of injected [131I]-compound. The format is functional, tissue-based. To be noted: Urine.

These results are taken from ChEMBL document CHEMBL1124493, “Synthesis and tumor uptake of 5-82Br- and 5-131I-labeled 5-halo-1-(2-fluoro-2-deoxy-beta-D-ribofuranosyl)uracils” (J Med Chem, 1989).

Regarding `O=c1[nH]c(=O)n([C@H]2O[C@@H](CO)[C@H](O)[C@H]2F)cc1Br`, the Injected dose/g with Mus musculus [1] turned out to be 1.39%; in the series on Mus musculus [2] it was 0.35%; in the series on Mus musculus [3], 0.17%; in the series with Mus musculus [4] it was 1.19%; with Mus musculus [5] it was 0.48%; with Mus musculus [6], 0.48%. Also, the Injected dose/g in the series with Mus musculus [7] was 2.68%; in the series with Mus musculus [8], 0.52%; in the series on Mus musculus [9], 0.71%; with Mus musculus [10] it was 0.34%; with Mus musculus [11], 0.46%; in the series with Mus musculus [12] it was 0.45%. Moreover, the Injected dose/g in the series on Mus musculus [13] is recorded as 0.31%; with Mus musculus [14], 0.34%; in the series with Mus musculus [15], 0.23%; in the series on Mus musculus [16], 1.7%; in the series on Mus musculus [17], 0.34%.
With `O=c1[nH]c(=O)n([C@@H]2O[C@H](CO)[C@@H](O)[C@H]2F)cc1I`, the Injected dose/g in the series with Mus musculus [18] amounted to 1.9%; in the series with Mus musculus [19], 0.07%; with Mus musculus [20] it was 0.1%; in the series with Mus musculus [21] it was 3.5%; with Mus musculus [22], 21.1%; in the series on Mus musculus [23] it was 12%. The Injected dose/g was 7.9% with Mus musculus [24]; 0.1% with Mus musculus [25]; 2.8% in the series with Mus musculus [26]; 0.1% with Mus musculus [27]; 2.6% in the series on Mus musculus [28]; 0.03% in the series on Mus musculus [29]. The Injected dose/g amounted to 0.7% in the series with Mus musculus [30]; 2.5% in the series on Mus musculus [31]; 5.2% in the series on Mus musculus [32]; 0.1% with Mus musculus [33]; 3.2% with Mus musculus [34]; 0.21% in the series with Mus musculus [35]. The Radioactive constituents came to 4.7% in the series listed under Mus musculus [36], 2.6% in the series filed under Mus musculus [37], 0% in the series filed under Mus musculus [38] and 0% in the series filed under Mus musculus [39].
